Measurements reported in ChEMBL document CHEMBL1124549, “N-azamonobactams. 2. Synthesis of some N-iminoacetic acid and N-glycyl analogues” (1989).
Converted amounts (≈) assume the structure as drawn.

What was measured:
Type in all cases: functional
Serratia marcescens [1] = assay: In vitro antibacterial activity against CMC-83-74 strain of Serratia marcescens
Method in brief: (§1)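 Agar dilution on Mueller-Hinton agar holding 2-fold decreasing drug concentrations. Agar surfaces were spot-inoculated with (1-5) × 10^4 CFU per strain using a replicating device. Plates were incubated 18 h at 35 °C. MIC was recorded as the lowest concentration inhibiting growth of the strain.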

Morganella morganii [2] = assay: In vitro antibacterial activity against VGH-84-12 strain of Morganella morganii; method in brief: as §1
Escherichia coli [3] = assay: In vitro antibacterial activity against ATCC 25922 strain of Escherichia coli; method in brief: as §1
Enterobacter cloacae [4] = assay: In vitro antibacterial activity against MOR-84-30 strain of Enterobacter cloacae
Klebsiella pneumoniae [5] = assay: In vitro antibacterial activity against CMC-84-31 strain of Klebsiella pneumoniae; method in brief: as §1
Klebsiella pneumoniae [6] = assay: In vitro antibacterial activity against IO-83-5 strain of Klebsiella pneumoniae; method in brief: as §1
Klebsiella pneumoniae [7] = assay: In vitro antibacterial activity against MOR-84-24 strain of Klebsiella pneumoniae; method in brief: as §1
Morganella morganii [8] = assay: In vitro antibacterial activity against MOR-84-45 strain of Morganella morganii; method in brief: as §1
[9] = In vitro antibacterial activity against IO-83-21 strain of Proteus rettgeri; conditions: Providencia rettgeri; method in brief: as §1
Enterobacter cloacae [10] = assay: In vitro antibacterial activity against K-84-10 strain of Enterobacter cloacae
Escherichia coli [11] = assay: In vitro antibacterial activity against MOR-84-20 strain of Escherichia coli; method in brief: as §1
Enterobacter cloacae [12] = assay: In vitro antibacterial activity against VGH-84-39 strain of Enterobacter cloacae
Providencia stuartii = assay: In vitro antibacterial activity against CMC-83-3 strain of Providencia stuartii; method in brief: as §1
Morganella morganii [13] = assay: In vitro antibacterial activity against CMC-84-38 strain of Morganella morganii; method in brief: as §1
Citrobacter koseri = assay: In vitro antibacterial activity against J-82-24 strain of Citrobacter diversus; method in brief: as §1
Escherichia coli [14] = assay: In vitro antibacterial activity against CMC-84-50 strain of Escherichia coli; method in brief: as §1
Serratia marcescens [15] = assay: In vitro antibacterial activity against MOR-84-41 strain of Serratia marcescens; method in brief: as §1
Escherichia coli [16] = assay: In vitro antibacterial activity against VGH-84-19 strain of Escherichia coli; method in brief: as §1
Serratia marcescens [17] = assay: In vitro antibacterial activity against IO-83-63 strain of Serratia marcescens; method in brief: as §1

MIC (Serratia marcescens [1]) [µg/mL]	MIC (Morganella morganii [2]) [µg/mL]	MIC (Escherichia coli [3]) [µg/mL]	MIC (Enterobacter cloacae [4]) [µg/mL]	MIC (Klebsiella pneumoniae [5]) [µg/mL]	MIC (Klebsiella pneumoniae [6]) [µg/mL]	MIC (Klebsiella pneumoniae [7]) [µg/mL]	MIC (Morganella morganii [8]) [µg/mL]	MIC [9] [µg/mL]	MIC (Enterobacter cloacae [10]) [µg/mL]	MIC (Escherichia coli [11]) [µg/mL]	MIC (Enterobacter cloacae [12]) [µg/mL]	MIC (Providencia stuartii) [µg/mL]	MIC (Morganella morganii [13]) [µg/mL]	MIC (Citrobacter koseri) [µg/mL]	MIC (Escherichia coli [14]) [µg/mL]	MIC (Serratia marcescens [15]) [µg/mL]	MIC (Escherichia coli [16]) [µg/mL]	MIC (Serratia marcescens [17]) [µg/mL]	SMILES
16 (≈ 47 µM)	4 (≈ 11.8 µM)	8 (≈ 23.5 µM)	32 (≈ 94 µM)	2 (≈ 5.88 µM)	4 (≈ 11.8 µM)	8 (≈ 23.5 µM)	16 (≈ 47 µM)	0.12 (≈ 0.353 µM)	4 (≈ 11.8 µM)	2 (≈ 5.88 µM)	8 (≈ 23.5 µM)	2 (≈ 5.88 µM)	8 (≈ 23.5 µM)	4 (≈ 11.8 µM)	2 (≈ 5.88 µM)	4 (≈ 11.8 µM)	2 (≈ 5.88 µM)	8 (≈ 23.5 µM)	CO/N=C(/C(=O)NC1CN(/N=C/C(=O)O)C1=O)c1csc(N)n1 (stereo unspecified)
> 128	> 128	> 128	> 128	> 128	> 128	> 128	> 128	64 (≈ 187 µM)	> 128	> 128	> 128	> 128	> 128	> 128	> 128	> 128	> 128	> 128	CO/N=C(/C(=O)NC1CN(NCC(=O)O)C1=O)c1csc(N)n1 (stereo unspecified)
128 (≈ 335 µM)	64 (≈ 167 µM)	8 (≈ 20.9 µM)	64 (≈ 167 µM)	8 (≈ 20.9 µM)	8 (≈ 20.9 µM)	16 (≈ 41.8 µM)	128 (≈ 335 µM)	0.5 (≈ 1.31 µM)	8 (≈ 20.9 µM)	8 (≈ 20.9 µM)	16 (≈ 41.8 µM)	32 (≈ 83.7 µM)	32 (≈ 83.7 µM)	16 (≈ 41.8 µM)	4 (≈ 10.5 µM)	32 (≈ 83.7 µM)	8 (≈ 20.9 µM)	32 (≈ 83.7 µM)	C=CCOC(=O)CNN1CC(NC(=O)/C(=N/OC)c2csc(N)n2)C1=O (stereo unspecified)

SMILES	MIC (Serratia marcescens [1]) [µg/mL]	MIC (Morganella morganii [2]) [µg/mL]	MIC (Escherichia coli [3]) [µg/mL]	MIC (Enterobacter cloacae [4]) [µg/mL]	MIC (Klebsiella pneumoniae [5]) [µg/mL]	MIC (Klebsiella pneumoniae [6]) [µg/mL]	MIC (Klebsiella pneumoniae [7]) [µg/mL]	MIC (Morganella morganii [8]) [µg/mL]	MIC [9] [µg/mL]	MIC (Enterobacter cloacae [10]) [µg/mL]	MIC (Escherichia coli [11]) [µg/mL]	MIC (Enterobacter cloacae [12]) [µg/mL]	MIC (Providencia stuartii) [µg/mL]	MIC (Morganella morganii [13]) [µg/mL]	MIC (Citrobacter koseri) [µg/mL]	MIC (Escherichia coli [14]) [µg/mL]	MIC (Serratia marcescens [15]) [µg/mL]	MIC (Escherichia coli [16]) [µg/mL]	MIC (Serratia marcescens [17]) [µg/mL]
C[C@H]1[C@H](NC(=O)/C(=N\OC(C)(C)C(=O)O)c2csc(N)n2)C(=O)N1S(=O)(=O)O [AZTREONAM]	0.25 (≈ 0.574 µM)	0.03 (≈ 0.0689 µM)	0.06 (≈ 0.138 µM)	–	0.03 (≈ 0.0689 µM)	–	0.06 (≈ 0.138 µM)	0.015 (≈ 0.0344 µM)	0.002 (≈ 0.00459 µM)	–	0.06 (≈ 0.138 µM)	–	0.015 (≈ 0.0344 µM)	0.015 (≈ 0.0344 µM)	0.03 (≈ 0.0689 µM)	0.06 (≈ 0.138 µM)	0.06 (≈ 0.138 µM)	0.06 (≈ 0.138 µM)	–
